Screening results deposited in PubChem by Broad Institute.
Xi reactivation: X-chromosome reactivation activator; XiGFP mouse fibroblasts, % GFP-positive cells imaging, 3 d; cells co-treated with 5-aza-dC sensitizer; scaled so ellipticine positive control = 100%; activation, % at 7.58 µM; hit rate 0.055% among 360,000;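 active = mean normalized replicate activation at least 10% and every replicate at or above 10%; inconclusive = only one of the two criteria met; inactive = mean below 10% and not all replicates reach 10%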;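 note: 0% = median of on-plate neutral control wells and 100% = ellipticine 6 µM median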
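Material: XiGFP fibroblasts, SV40-immortalized; Buffer or medium: DMEM containing 5-aza-dC; Compound dosing: single point; Times: 3 days compound exposure.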
PAX8 inh HTS: PAX8 transcriptional activity inhibition; RMG-I TPO-luciferase reporter, SteadyGlo, 24 h; inhibition, % at 12.6 µM; hit rate 1.2% among 360,000; AID 652154;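 active = mean replicate inhibition at least 60% with every replicate also reaching 60%; inconclusive = only one of the two criteria is met; inactive = mean below 60% and not all replicates reaching 60%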;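 note: luciferase light reporting Pax8 driven TPO promoter activity; plate controls were median of neutral control wells for no effect and mitoxantrone controls for full effect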
EWS-Fli block: inhibitors of EWS/Fli oncoprotein transcriptional activity | A673 NR0B1-luciferase reporter, viability-normalised | inhibition, % at 12.6 µM | hit rate 0.67% among 350,000;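 active = mean inhibition of at least 50% after viability correction, with every replicate also passing that limit; inconclusive = mean reaches 50% but only one of two replicates passes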;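 note: firefly luciferase signal divided by Alamar Blue viability fluorescence both relative to DMSO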
INS-1E GSIS act: primary screen for activators of insulin secretion dependent on glucose, INS-1E cells, GLuc reporter luminescence | INS-1E GLuc reporter insulin secretion, 2-3 h | activation, % at 16.6 µM | hit rate 0.61% among 370,000;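 active = lowest replicate activation of at least 40%, so every replicate reaches that level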;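 note: 0% = median of neutral control wells and 100% = median of IBMX positive control wells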
PGC1a acetyl inh: modulators of PGC1a acetylation; inhibition, % at 15.6 µM; hit rate 0.17% among 350,000; U2OS PGC1a acetylation, AlphaScreen anti-acetyl-lysine; with virally co-expressed GCN5 acetyltransferase;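 active = every replicate shows inhibition of at least 40%; inconclusive = mean inhibition at least 40% but some replicate below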;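 note: 0% = neutral control wells and 100% = positive control wells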
MLL AF4-AF9 inh: blocks AF4 peptide binding to human AF9. P42568. inhibition, % at 10 µM. AlphaScreen, biotin-AF4 peptide binding to FLAG-AF9. hit rate 0.47% among 350,000;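 active = every replicate reaching a set inhibition limit, whatever the replicate mean, cut at about 25% in these data; inconclusive = mean inhibition reaches that limit but some replicates miss it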;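 note: 0% = plate neutral control median and 100% = total signal loss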
Target sequence (P42568 whole entry, looked up): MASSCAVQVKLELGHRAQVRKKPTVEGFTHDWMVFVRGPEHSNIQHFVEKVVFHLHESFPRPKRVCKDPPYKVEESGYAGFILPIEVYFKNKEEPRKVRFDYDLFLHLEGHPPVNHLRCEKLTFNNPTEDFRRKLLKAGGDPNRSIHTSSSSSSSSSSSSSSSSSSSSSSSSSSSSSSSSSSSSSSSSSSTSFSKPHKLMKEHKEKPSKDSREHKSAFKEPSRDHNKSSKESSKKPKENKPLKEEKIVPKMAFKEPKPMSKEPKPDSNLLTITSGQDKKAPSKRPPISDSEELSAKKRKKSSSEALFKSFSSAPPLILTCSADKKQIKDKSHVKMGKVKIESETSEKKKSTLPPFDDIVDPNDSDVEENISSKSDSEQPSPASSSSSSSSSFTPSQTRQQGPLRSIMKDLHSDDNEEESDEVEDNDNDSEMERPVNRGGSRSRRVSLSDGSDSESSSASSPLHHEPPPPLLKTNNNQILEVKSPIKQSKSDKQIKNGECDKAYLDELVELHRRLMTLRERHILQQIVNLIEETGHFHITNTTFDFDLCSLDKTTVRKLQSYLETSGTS
* = called active by the depositor; ? = inconclusive; / = no result shown. Rows were chosen to be rich in hits. Some 2.1% of all compounds tested hit in one or more screens of this group.

SMILES | Xi reactivation | PAX8 inh HTS | EWS-Fli block | INS-1E GSIS act | PGC1a acetyl inh | MLL AF4-AF9 inh
Clc1ccc(-c2csc(=Nc3cccnc3)n2CCCn2ccnc2)cc1Cl | 0 | -1 | 8 | / | / | 47*
CSc1nnc(NC(=O)c2nc(S(=O)(=O)Cc3ccccc3)ncc2Cl)s1 | 1 | 17 | / | -8 | -46 | 1
C[C@@H]1CN([C@H](C)CO)C(=O)Cc2cc(NC(=O)Nc3ccc4c(c3)OCO4)ccc2O[C@H]1CN(C)Cc1ccc2c(c1)OCO2 | 0 | -18 | 1 | -5 | -17 | 3
CCCC#Cc1cnc2c(c1)C(=O)N([C@H](C)CO)C[C@H](C)[C@H](CN(C)Cc1ccc3c(c1)OCO3)O2 | 0 | / | / | -9 | / | /
CN1c2ccc(C3=CCCCC3)cc2[C@@H]2[C@@H](CCN2C(=O)C2CCCC2)[C@H]1CO | 0 | -13 | 9 | -10 | 11 | 2
CN(C)C(=O)[C@H]1[C@H](CO)[C@H]2Cn3c(ccc(C4=CCCC4)c3=O)[C@@H]1N2CCC(F)(F)F | 0 | 1 | 7 | 0 | 12 | -2
C[C@H](CO)N1C[C@H](C)[C@H](CN(C)C(=O)CN(C)C)Oc2cc(C#Cc3ccc(F)cc3)ccc2S1(=O)=O | -1 | / | 58* | 6 | -21 | 20
COc1ccccc1NC(=O)N1CCCCN2[C@H](C1)[C@@H](c1ccc(-c3cccc(C#N)c3)cc1)[C@@H]2CO | 0 | 83* | 9 | -5 | -15 | -4
C=C1C(=O)O[C@@H]2C[C@@H](C)[C@@H]3C=CC(=O)[C@@]3(C)[C@@H](OC(C)=O)[C@H]12 | 0 | 102* | 62* | 37 | / | -12
COc1ccc(-c2ccc3oc(-c4ccc(OC)cc4)c(C#CCCO)c3c2)cc1 | 0 | 1 | -19 | 67* | -8 | /
O=C(Nc1ccc(N2CCN(C(=O)c3ccccc3)CC2)cc1)c1ccc([N+](=O)[O-])o1 | 4 | 100* | 66* | -43 | -122 | 3
Cc1nnc2ccc(N3CCCCC3)nn12 | 0 | 10 | 5 | -5 | 3 | -1
CCCCc1nnc(NC(=O)CCS(=O)(=O)c2ccc(C)cc2)s1 | 0 | 79* | -24 | -14 | / | -5
COc1ccc(S(=O)(=O)N(C)C[C@@H]2Oc3ccc(NC(=O)Nc4ccc5c(c4)OCO5)cc3CC(=O)N([C@@H](C)CO)C[C@H]2C)cc1 | 0 | 16 | -2 | 9 | 3 | 0
O=[N+]([O-])c1ccc2nc(SCc3cn4ccccc4n3)[nH]c2c1 | 0 | 102* | -66 | 3 | / | 3
O=C(C[C@H]1C=C[C@H](NC(=O)c2ccncc2)[C@H](CO)O1)Nc1ccc(-c2ccccc2)cc1 | 0 | / | / | 0 | 3 | -4
Cc1cc(C)cc(NC(=O)C2CCN(S(=O)(=O)c3ccc4[nH]c(=O)ccc4c3)CC2)c1 | 0 | -8 | 5 | / | 2 | 3
C[C@@H]1CCCCO[C@@H](CN(C)S(=O)(=O)c2ccccc2)[C@H](C)CN([C@H](C)CO)C(=O)c2cc(NC(=O)Nc3ccc(F)cc3)ccc2O1 | 0 | 73* | 16 | -2 | -4 | 3
Cn1cnc(S(=O)(=O)N2CCCCN3[C@@H](CO)[C@H](c4ccc(C#CC5CC5)cc4)[C@@H]3C2)c1 | / | -18 | -11 | / | 3 | 0
COC1=C(Nc2ccc(OC)cc2)C(=O)c2ccccc2C1=O | 0 | -42 | / | -18 | / | /
COc1ccc(C(=O)NC2CCCc3ccccc32)cc1 (centres undefined) | 0 | -23 | -15 | 4 | -8 | 0
COc1ccc2c3c(n(C)c2c1)[C@H](CO)N(C(=O)NC1CCCCC1)CC31CN(C)C1 | 0 | / | / | -5 | / | /
CCNc1cc2c(cc1O)CCC1C2CCC2(C)C(O)CCC12 (centres undefined) | 0 | -7 | 19 | -5 | -7 | 1
COc1ccccc1S(=O)(=O)N(C)C[C@@H]1Oc2cc(C#CCC3CCCC3)ccc2S(=O)(=O)N([C@@H](C)CO)C[C@H]1C | 0 | 73* | -3 | 1 | 1 | 2
C[C@@H]1CCCCO[C@@H](CN(C)C(=O)C2CCCCC2)[C@@H](C)CN([C@@H](C)CO)C(=O)c2cc(NS(=O)(=O)c3ccc(Cl)cc3)ccc2O1 | 0 | 32 | 8 | -13 | -5 | 7
SMILES | Xi reactivation | PAX8 inh HTS | EWS-Fli block | INS-1E GSIS act | PGC1a acetyl inh | MLL AF4-AF9 inh
CCCC(C)(C)C(=O)N1CCC1(C)C(=O)NS(=O)(=O)c1ccc(Cl)cc1 (centres undefined) | 0 | 4 | 10 | 42* | 2 | 5
COc1cccc(-c2ccc(SCc3ccccn3)nn2)c1 | 0 | -106 | -73 | 29 | -11 | 1
COc1ccc2c3c(n(C)c2c1)[C@H](CO)N(C(=O)C1CCCCC1)CC31CCN(C(=O)Nc2cccc(F)c2)CC1 | 0 | / | -1 | 6 | -8 | -2
COc1ccccc1C#Cc1ccc([C@H]2[C@@H](CO)N(C(=O)C3CCCCC3)[C@H]2C#N)cc1 | 0 | 90* | 18 | 1 | -4 | 7
C[C@@H]1CN([C@@H](C)CO)C(=O)c2c(c3ccccc3n2C)-c2ccccc2CO[C@H]1CN(C)S(=O)(=O)c1cccc(F)c1 | 0 | 87* | 1 | -11 | -34 | -4
COC(=O)c1cc(NC(=O)c2cc3ccccc3o2)cc(C(=O)OC)c1 | 0 | -17 | 8 | -9 | 8 | -2
Cc1ccc(S(=O)(=O)N2CCN(C(=O)COC(=O)c3ccccc3OC(F)F)CC2)c(C)c1 | 127* | -5 | 1 | 1 | 14 | -1
COc1ccc(NC(=O)c2c(Nc3ccccc3)sc(C(=O)c3ccc(F)cc3)c2N)cc1 | / | 89* | / | / | 0 | /
Cc1ccc(S(=O)(=O)Nc2ccc3c(c2)CC(=O)N([C@@H](C)CO)C[C@@H](C)[C@@H](CN(C)C(=O)Nc2ccc(C(F)(F)F)cc2)O3)cc1 | -1 | 2 | 15 | -22 | -9 | 1
O=C(Nc1nnc(SCc2ccc(F)cc2)s1)C1CC(=O)N(c2ccc3c(c2)OCCO3)C1 (centres undefined) | 0 | 1 | / | -18 | / | /
CCCN1[C@@H]2Cn3c(cccc3=O)[C@H]1[C@@H](C(=O)NC1Cc3ccccc3C1)[C@@H]2CO | 0 | / | -3 | 7 | / | 1
